According to ChEMBL document CHEMBL1152615, “Cytosporones, coumarins, and an alkaloid from the endophytic fungus Pestalotiopsis sp. isolated from the Chinese mangrove plant Rhizophoramucronata” (Bioorg Med Chem, 2009):
The source made the active and inactive calls.

Experiments:
Type in all cases: functional, cell-based
L5178Y = assay: Cytotoxicity against mouse L5178Y cells
How it was run: (§1)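 MTT assay. Cells kept in RPMI-1640 with Na-carbonate (pH 7.2) plus 10% FCS, at 37 °C under humidified 5% CO2/95% air. Seeded at 1500 cells/mL and exposed for 72 h to compounds in DMSO at several concentrations, with an initial test concentration of 10 µg/mL. MTT added for 3 h, then DMSO for 1 h to lyse cells; absorbance read at 595 nm. Negative control was medium with 0.1% EGMME/DMSO.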

PC-12 = assay: Cytotoxicity against rat PC12 cells; how it was run: as §1
HeLa = assay: Cytotoxicity against human HeLa cells; how it was run: as §1

Measured: Activity

CC(O)CCCCCC1OC(=O)Cc2cc(O)cc(O)c21 (centres undefined)
inactive: all assays above

CCOC(=O)Cc1cc(O)cc(O)c1C(=O)CCCCCC(C)O (centres undefined)
inactive: all assays above

COc1cc(OC)c2oc(=O)c(CO)cc2c1
inactive: all assays above

COc1cc(OC)c2oc(=O)c(C(O)C(C)O)cc2c1 (centres undefined)
inactive: all assays above

COc1cc(OC)c2oc(=O)c(CC(O)CO)cc2c1 (centres undefined)
inactive: all assays above

CC(=O)OC(C)CCCCCC1OC(=O)Cc2cc(O)cc(O)c21 (centres undefined)
inactive: all assays above

COc1cc(O)c2oc(=O)c(CC(O)CO)cc2c1 (centres undefined)
inactive: all assays above

COC(=O)Cc1cc(O)cc(O)c1C(=O)CCCCCC(C)O (centres undefined)
inactive: all assays above

COc1cc(O)cc2cc(CO)c(=O)oc12
inactive: all assays above

COc1cc(OC)c2oc(=O)c(CC(C)O)cc2c1 (centres undefined)
inactive: all assays above

CCCCCCCC(=O)c1c(O)cc(O)cc1CC(=O)OC
inactive: all assays above

CCCCCCCC1OC(=O)Cc2cc(O)cc(O)c21 (centres undefined)
inactive: all assays above

CC(=O)OCCCCCCCC1OC(=O)Cc2cc(O)cc(O)c21 (centres undefined)
inactive: all assays above
